Measured values reported in ChEMBL document CHEMBL3108700, “Designing anti-inflammatory drugs from parasitic worms: a synthetic small molecule analogue of the Acanthocheilonema viteae product ES-62 prevents development of collagen-induced arthritis” (J Med Chem, 2013).
The source made the active and inactive calls. The rule behind the calls is not given here.

Legend:
[1] = target: T1, Toll-like receptor 9 (Mus musculus) (UniProt Q9EQU3); assay: Inhibition of TLR9 in BALB/c mouse BMDM assessed as downregulation of CpG-stimulated IL-6 level at 5 ug/ml preincubated for 18 hrs followed by CpG challenge measured after 24 hrs by ELISA relative to control
T1 sequence (whole entry): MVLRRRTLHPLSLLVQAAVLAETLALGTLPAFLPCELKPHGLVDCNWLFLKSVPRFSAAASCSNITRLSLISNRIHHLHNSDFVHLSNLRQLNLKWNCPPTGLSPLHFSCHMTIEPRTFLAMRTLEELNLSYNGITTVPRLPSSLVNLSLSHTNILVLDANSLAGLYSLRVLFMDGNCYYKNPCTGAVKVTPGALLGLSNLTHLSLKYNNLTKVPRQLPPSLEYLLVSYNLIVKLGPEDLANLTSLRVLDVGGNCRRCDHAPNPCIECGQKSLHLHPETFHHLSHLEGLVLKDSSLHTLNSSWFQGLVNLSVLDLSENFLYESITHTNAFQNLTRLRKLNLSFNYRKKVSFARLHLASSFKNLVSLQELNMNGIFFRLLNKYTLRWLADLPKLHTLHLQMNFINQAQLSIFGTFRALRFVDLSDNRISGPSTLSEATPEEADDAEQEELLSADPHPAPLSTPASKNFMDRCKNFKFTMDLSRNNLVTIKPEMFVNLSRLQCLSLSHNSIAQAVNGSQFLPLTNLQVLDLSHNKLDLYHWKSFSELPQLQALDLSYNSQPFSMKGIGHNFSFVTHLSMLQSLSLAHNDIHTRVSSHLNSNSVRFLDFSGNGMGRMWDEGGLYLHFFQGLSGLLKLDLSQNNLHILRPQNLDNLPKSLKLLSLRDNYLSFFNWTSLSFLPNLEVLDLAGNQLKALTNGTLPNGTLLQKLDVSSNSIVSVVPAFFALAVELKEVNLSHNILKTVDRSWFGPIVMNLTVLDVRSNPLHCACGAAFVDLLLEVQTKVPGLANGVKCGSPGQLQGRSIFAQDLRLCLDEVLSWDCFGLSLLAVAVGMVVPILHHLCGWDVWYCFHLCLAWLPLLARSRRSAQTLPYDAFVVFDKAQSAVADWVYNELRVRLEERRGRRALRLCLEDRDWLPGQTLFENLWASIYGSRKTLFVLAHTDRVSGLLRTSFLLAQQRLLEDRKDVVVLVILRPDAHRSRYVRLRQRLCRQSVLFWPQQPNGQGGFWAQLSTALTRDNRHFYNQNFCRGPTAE
Method in brief: (§1)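 BALB/c male bone marrow macrophages were differentiated 7 days with L929 supernatant (≥99% CD11b+/F4/80+). Cells were plated at 2 × 10^5/well in triplicate, rested overnight, and given compounds at 5 μg/mL for 18 h. They were then stimulated with 100 ng/mL S. minnesota LPS, 10 ng/mL Pam3CSK4 (BLP) or 0.01 μM CpG for 24 h. Supernatant IL-12p40 and IL-6 were measured by ELISA (sensitivity 16 pg/mL).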

[2] = target: T1, Toll-like receptor 9 (Mus musculus); assay: Inhibition of TLR9 in BALB/c mouse BMDM assessed as downregulation of CpG-stimulated IL-12p40 level at 5 ug/ml preincubated for 18 hrs followed by CpG challenge measured after 24 hrs by ELISA relative to control; method in brief: as §1
TLR2/TLR6 (Mus musculus) [3] = target: T2, TLR2/TLR6 (Mus musculus) (UniProt Q9QUN7+Q9EPW9); assay: Inhibition of TLR2/6 in BALB/c mouse BMDM assessed as downregulation of BLP-stimulated IL-6 level at 5 ug/ml preincubated for 18 hrs followed by BLP challenge measured after 24 hrs by ELISA relative to control; type: protein-complex assay; method in brief: as §1
TLR2/TLR6 (Mus musculus) [4] = target: T2, TLR2/TLR6 (Mus musculus); assay: Inhibition of TLR2/6 in BALB/c mouse BMDM assessed as downregulation of BLP-stimulated IL-12p40 level at 5 ug/ml preincubated for 18 hrs followed by BLP challenge measured after 24 hrs by ELISA relative to control; type: protein-complex assay; method in brief: as §1
[5] = target: T3, Toll-like receptor 4 (Mus musculus) (UniProt Q9QUK6); assay: Inhibition of TLR4 in BALB/c mouse BMDM assessed as downregulation of LPS-stimulated IL-6 level at 5 ug/ml preincubated for 18 hrs followed by LPS challenge measured after 24 hrs by ELISA relative to control; method in brief: as §1
T3 sequence (whole entry): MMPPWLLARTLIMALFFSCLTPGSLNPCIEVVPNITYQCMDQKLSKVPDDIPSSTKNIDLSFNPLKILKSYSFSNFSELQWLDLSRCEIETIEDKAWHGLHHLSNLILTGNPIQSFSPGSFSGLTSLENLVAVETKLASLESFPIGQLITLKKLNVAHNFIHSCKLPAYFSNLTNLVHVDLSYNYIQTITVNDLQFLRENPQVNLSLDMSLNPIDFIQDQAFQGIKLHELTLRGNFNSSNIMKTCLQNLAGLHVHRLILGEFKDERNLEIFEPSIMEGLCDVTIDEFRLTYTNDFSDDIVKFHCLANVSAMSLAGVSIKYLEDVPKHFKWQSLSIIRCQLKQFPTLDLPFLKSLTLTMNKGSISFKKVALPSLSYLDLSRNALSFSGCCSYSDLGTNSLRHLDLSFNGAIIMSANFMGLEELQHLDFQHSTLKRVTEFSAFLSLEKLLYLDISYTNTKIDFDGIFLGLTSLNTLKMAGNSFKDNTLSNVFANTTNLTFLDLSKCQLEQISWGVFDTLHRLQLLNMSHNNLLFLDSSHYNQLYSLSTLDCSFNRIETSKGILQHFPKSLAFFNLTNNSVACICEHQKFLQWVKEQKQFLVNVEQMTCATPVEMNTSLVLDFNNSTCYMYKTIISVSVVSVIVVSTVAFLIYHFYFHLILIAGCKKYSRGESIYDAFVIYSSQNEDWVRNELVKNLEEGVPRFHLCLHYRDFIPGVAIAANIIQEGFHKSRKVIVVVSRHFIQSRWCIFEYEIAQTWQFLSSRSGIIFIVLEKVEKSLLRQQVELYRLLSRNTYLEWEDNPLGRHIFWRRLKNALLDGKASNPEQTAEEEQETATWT

[6] = target: T3, Toll-like receptor 4 (Mus musculus); assay: Inhibition of TLR4 in BALB/c mouse BMDM assessed as downregulation of LPS-stimulated IL-12p40 level at 5 ug/ml preincubated for 18 hrs followed by LPS challenge measured after 24 hrs by ELISA relative to control; method in brief: as §1

SMILES | inhibition [1] | inhibition [2] | inhibition (TLR2/TLR6 (Mus musculus) [3]) | inhibition (TLR2/TLR6 (Mus musculus) [4]) | inhibition [5] | inhibition [6]
Cc1ccc(CNS(=O)(=O)CCN(C)CCN(C)C)cc1 | Active | inactive | Active | inactive | Active | Active
CN(C)CCCNS(=O)(=O)Cc1ccccc1 | inactive | inactive | inactive | inactive | inactive | inactive
O=C(CCN1CCOCC1)NCc1cccc2cnccc12 | inactive | inactive | inactive | Active | inactive | inactive
CN(C)CCNS(=O)(=O)Cc1ccccc1 | inactive | inactive | inactive | inactive | inactive | inactive
CN(C)CCN(C)CCS(=O)(=O)NCc1ccc(Br)cc1 | inactive | Active | Active | inactive | inactive | Active
O=S(=O)(CCN1CCOCC1)NCc1ccccc1 | inactive | inactive | inactive | inactive | inactive | inactive
CN(C)CCOP(=O)(O)Cc1ccc([N+](=O)[O-])cc1 | inactive | inactive | inactive | inactive | inactive | inactive
Cc1ccc(CNS(=O)(=O)CCN(C)C)cc1 | inactive | inactive | inactive | inactive | inactive | inactive
O=[N+]([O-])c1ccc(CNS(=O)(=O)CCN2CCCC2)cc1 | inactive | inactive | inactive | inactive | inactive | inactive
O=S(=O)(CCN1CCCC1)NCc1ccccc1 | inactive | inactive | inactive | inactive | inactive | inactive
CN(C)CCS(=O)(=O)NCc1ccc(F)cc1 | inactive | Active | inactive | inactive | inactive | inactive
CN(C)CCNC(=O)Cc1ccccc1 | Active | inactive | inactive | inactive | inactive | Active
O=S(=O)(CCN1CCSCC1)c1ccccc1 | inactive | inactive | inactive | inactive | Active | Active
CN1CCN(CCS(=O)(=O)c2ccccc2)CC1 | inactive | inactive | inactive | inactive | inactive | inactive
Cc1ccc(CS(=O)(=O)CCN(C)C)cc1 | inactive | inactive | inactive | inactive | Active | Active
CC(C)(C)NCCS(=O)(=O)c1ccccc1 | inactive | inactive | inactive | Active | inactive | inactive
CN(C)CCN(C)CCS(=O)(=O)Cc1cccc(F)c1 | inactive | inactive | inactive | inactive | inactive | inactive
COc1cccc(C(=O)NCCN(C)C)c1 | Active | inactive | inactive | Active | inactive | Active
CN(C)CCNS(=O)(=O)Cc1ccc(Br)cc1 | inactive | inactive | inactive | inactive | inactive | inactive
CN(C)CCNS(=O)(=O)Cc1ccc(/C=C/c2ccccc2)cc1 | inactive | inactive | inactive | Active | inactive | inactive
O=S(=O)(CCN1CCOCC1)NCc1ccc(F)cc1 | Active | Active | Active | inactive | Active | inactive
Cc1ccc(CS(=O)(=O)CCC[N+]2(C)CCCC2)cc1 | inactive | inactive | inactive | inactive | inactive | inactive
CC(C)NCCS(=O)(=O)c1ccccc1 | inactive | inactive | inactive | Active | inactive | inactive
O=S(=O)(CCN1CCOCC1)Nc1ccccc1 | inactive | inactive | inactive | inactive | inactive | inactive
